Measurements from ChEMBL document CHEMBL1133105, “Antimalarial, antitrypanosomal, and antileishmanial activities and cytotoxicity of bis(9-amino-6-chloro-2-methoxyacridines): influence of the linker” (J Med Chem, 2000).

What was measured:
MRC5 [1] = experiment: Cytotoxicity on MRC-5 cells at 12.5 uM; type: functional; conditions: Homo sapiens
Procedure, shortened: (§1)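 MRC-5 human diploid embryonic lung cells seeded at 5 000/well, washed after 24 h, then given 2-fold drug dilutions (25, 12.5, 6.25, 3.13 µM) in RPMI + 5% FCS, final DMSO below 0.5%. Incubated 7 days at 37 °C, 5% CO2. MTT colorimetric read-out, scored as % reduction of absorbance at 540 nm versus untreated controls.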

Trypanosoma cruzi [2] = experiment: In Vitro evaluation for the percentage of activity towards Trypanosoma cruzi at 6.25 uM Concentration; Toxic upon mouse primary peritoneal macrophages; type: functional, organism-based
Procedure, shortened: (§2)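 Mouse peritoneal macrophages, 30 000/well, infected after 24 h with about 100 000 T. cruzi trypomastigotes per well plus 2-fold drug dilutions (12.5–1.56 µM). Incubated 4 days at 37 °C, 5% CO2. Methanol-fixed, Giemsa-stained and scored microscopically as % reduction of total parasite load (free trypomastigotes plus intracellular amastigotes) versus untreated controls.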

Leishmania infantum [3] = experiment: In Vitro evaluation for the percentage of activity towards Leishmania infantum at 3.13 uM Concentration; Toxic upon mouse primary peritoneal macrophages; type: functional, organism-based
Procedure, shortened: (§3)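 Starch-stimulated mouse peritoneal macrophages, 30 000/well, infected after 24 h with spleen-derived L. infantum amastigotes (10:1) together with 2-fold drug dilutions (12.5–1.56 µM). Incubated 7 days at 37 °C, 5% CO2. Wright-stained slides scored microscopically as % reduction of total parasite load or of infected macrophages. Uninfected treated cultures judged microscopically for macrophage toxicity.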

MRC5 [4] = experiment: Cytotoxicity on MRC-5 cells at 25 uM; type: functional; conditions: Homo sapiens; procedure, shortened: as §1
Leishmania infantum [5] = experiment: Percentage of activity against Leishmania infantum at 6.25 uM; Toxic upon mouse primary peritoneal macrophages; type: functional, organism-based; procedure, shortened: as §3
Trypanosoma brucei [6] = experiment: Percentage of activity against Trypanosoma brucei at 1.56 uM; type: functional
Procedure, shortened: (§4)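 Bloodstream-form T. brucei in HMI-9 medium, 10 000 parasites/well, exposed to 12.5, 6.25, 3.13 and 1.56 µM drug for 4 days. Read-out is % inhibition of parasite multiplication. Macrophage toxicity judged on mouse primary peritoneal macrophages.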

Trypanosoma brucei [7] = experiment: Percentage of activity against Trypanosoma brucei at 6.25 uM; type: functional; procedure, shortened: as §4
MRC5 [8] = experiment: Cytotoxicity on MRC-5 cells at 3.13 uM; type: functional; conditions: Homo sapiens; procedure, shortened: as §1
Plasmodium falciparum = experiment: In vitro sensitivity for Plasmodium falciparum FcB1R; type: functional, organism-based
Procedure, shortened: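 Asynchronous P. falciparum cultures in human erythrocytes (0.5% parasitemia, 1% haematocrit) exposed to serially diluted drug for 24 h at 37 °C. [3H]hypoxanthine (0.5 µCi/well) then added for a further 24 h. Uptake compared with drug-free controls on the same plate. IC50 taken from the concentration–response curve, averaged over independent experiments. DMSO ≤0.1%.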

Trypanosoma brucei [9] = experiment: Percentage of activity against Trypanosoma brucei at 3.13 uM; type: functional; procedure, shortened: as §4
Leishmania infantum [10] = experiment: Percentage of activity against Leishmania infantum at 1.56 uM; type: functional; procedure, shortened: as §3
Leishmania infantum [11] = experiment: Percentage of activity against Leishmania infantum at 12.5 uM Concentration; Toxic upon mouse primary peritoneal macrophages; type: functional, organism-based; procedure, shortened: as §3
Trypanosoma cruzi [12] = experiment: Percentage of activity against Trypanosoma cruzi at 12.5 uM; Toxic upon mouse primary peritoneal macrophages; type: functional, organism-based; procedure, shortened: as §2
Trypanosoma cruzi [13] = experiment: In Vitro evaluation for the percentage of activity towards Trypanosoma cruzi at 3.13 uM Concentration; Toxic upon mouse primary peritoneal macrophages; type: functional, organism-based; procedure, shortened: as §2
Trypanosoma brucei [14] = experiment: Percentage of activity against Trypanosoma brucei at 12.5 uM; type: functional; procedure, shortened: as §4
Trypanosoma cruzi [15] = experiment: Percentage of activity against Trypanosoma cruzi at 1.56 uM; type: functional; procedure, shortened: as §2
MRC5 [16] = experiment: Cytotoxicity on MRC-5 cells at 6.25 uM; type: functional; conditions: Homo sapiens; procedure, shortened: as §1
Leishmania infantum [17] = experiment: In Vitro evaluation for the percentage of activity towards Leishmania infantum at 1.56 uM Concentration; Toxic upon mouse primary peritoneal macrophages; type: functional, organism-based; procedure, shortened: as §3
Trypanosoma cruzi [18] = experiment: Percentage of activity against Trypanosoma cruzi at 3.13 uM; type: functional; procedure, shortened: as §2
Leishmania infantum [19] = experiment: In Vitro evaluation for the percentage of activity towards Leishmania infantum at 12.5 uM Concentration; type: functional; procedure, shortened: as §3
Leishmania infantum [20] = experiment: Percentage of activity against Leishmania infantum at 3.13 uM; type: functional; procedure, shortened: as §3
Leishmania infantum [21] = experiment: Percentage of activity against Leishmania infantum 6.25 uM; type: functional; procedure, shortened: as §3
Trypanosoma cruzi [22] = experiment: Percentage of activity against Trypanosoma cruzi at 12.5 uM; type: functional; procedure, shortened: as §2
Trypanosoma cruzi [23] = experiment: Percentage of activity against Trypanosoma cruzi at 6.25 uM Concentration; type: functional; procedure, shortened: as §2

Row | SMILES | IC50 (Plasmodium falciparum) [nM] | cytotoxicity at 12.5 µM (MRC5 [1]) [%] | Cytotoxicity (Trypanosoma cruzi [2]) | Cytotoxicity (Leishmania infantum [3]) | cytotoxicity at 25 µM (MRC5 [4]) [%] | Cytotoxicity (Leishmania infantum [5]) | Percent inhibition of parasite multiplication (Trypanosoma brucei [6]) [%] | Inhibition of parasite multiplication (Trypanosoma brucei [7]) [%] | cytotoxicity at 3.13 µM (MRC5 [8]) [%] | Parasite growth inhibition (Trypanosoma brucei [9]) [%] | Antileishmanial activity (% reduction of parasite load) (Leishmania infantum [10]) [%] | Cytotoxicity (Leishmania infantum [11]) | Cytotoxicity (Trypanosoma cruzi [12]) | Inhibition of parasite multiplication (Trypanosoma brucei [14]) [%] | Parasite load reduction (Trypanosoma cruzi [15]) [%] | cytotoxicity at 6.25 µM (MRC5 [16]) [%] | Reduction of T. cruzi parasite load (Trypanosoma cruzi [18]) [%] | Percent inhibition of Leishmania infantum (Leishmania infantum [19]) [%] | Percent antileishmanial activity (reduction of parasite load) (Leishmania infantum [20]) [%] | Antileishmanial activity (% reduction of parasite load) (Leishmania infantum [21]) [%] | other results
1 | COc1ccc2nc3cc(Cl)ccc3c(NCCCN(CCCNc3c4ccc(Cl)cc4nc4ccc(OC)cc34)C(=O)C(CC(=O)OCC3c4ccccc4-c4ccccc43)NC(=O)OC(C)(C)C)c2c1 (stereo not drawn) | 230 | 0 | – | – | 0 | – | 100 | 100 | 0 | 100 | 0 | – | – | 100 | 0 | 0 | 0 | 20 | 0 | 0 | T. cruzi parasite load reduction (Trypanosoma cruzi [22]): 40%; Reduction of T. cruzi parasite load (Trypanosoma cruzi [23]): 0%
2 | COc1ccc2nc3cc(Cl)ccc3c(NCCN(CCNc3c4ccc(Cl)cc4nc4ccc(OC)cc34)C(=O)C(C)NC(=O)OC(C)(C)C)c2c1 (stereo not drawn) | 109 | 0 | – | – | 100 | – | 99 | 100 | 0 | 100 | 0 | – | – | 100 | 0 | 0 | 0 | 90 | 20 | 60 | T. cruzi parasite load reduction (Trypanosoma cruzi [22]): 60%; Reduction of T. cruzi parasite load (Trypanosoma cruzi [23]): 40%
3 | COc1ccc2nc3cc(Cl)ccc3c(NCCCN(CCCNc3c4ccc(Cl)cc4nc4ccc(OC)cc34)C(=O)C(CCCCN)NC(=O)OC(C)(C)C)c2c1 (stereo not drawn) | > 500 | 100 | – | – | 100 | – | 100 | 100 | 0 | 100 | 0 | – | – | 100 | 0 | 40 | 40 | 40 | 0 | 0 | T. cruzi parasite load reduction (Trypanosoma cruzi [22]): 99%; Reduction of T. cruzi parasite load (Trypanosoma cruzi [23]): 90%
4 | COc1ccc2nc3cc(Cl)ccc3c(NCCCN(CCCNc3c4ccc(Cl)cc4nc4ccc(OC)cc34)C(=O)C(COC(C)=O)NC(=O)OC(C)(C)C)c2c1 (stereo not drawn) | 63 | 90 | – | – | 100 | – | 100 | 100 | 20 | 100 | 0 | – | – | 100 | 0 | 40 | 0 | 90 | 60 | 80 | T. cruzi parasite load reduction (Trypanosoma cruzi [22]): 70%; Reduction of T. cruzi parasite load (Trypanosoma cruzi [23]): 40%
5 | COc1ccc2nc3cc(Cl)ccc3c(NCCCN(CCCNc3c4ccc(Cl)cc4nc4ccc(OC)cc34)C(=O)CCN3CCCCC3)c2c1 | 67 | 71 | Toxic | Toxic | 78 | Toxic | 100 | 100 | 42 | 100 | – | Toxic | Toxic | – | 40 | 57 | – | – | – | – | Cytotoxicity (Leishmania infantum [17]): Toxic; Cytotoxicity (Trypanosoma cruzi [13]): Toxic
6 | COc1ccc2nc3cc(Cl)ccc3c(NCCCN(CCCNc3c4ccc(Cl)cc4nc4ccc(OC)cc34)C(=O)C(C)N)c2c1 (stereo not drawn) | > 500 | 100 | – | – | 100 | – | 100 | 100 | 20 | 100 | 0 | – | – | 100 | 0 | 40 | 0 | 0 | 0 | 0 | T. cruzi parasite load reduction (Trypanosoma cruzi [22]): 0%; Reduction of T. cruzi parasite load (Trypanosoma cruzi [23]): 0%

Continued, in another order:

Row | IC50 (Plasmodium falciparum) [nM] | SMILES | cytotoxicity at 12.5 µM (MRC5 [1]) [%] | Cytotoxicity (Trypanosoma cruzi [2]) | Cytotoxicity (Leishmania infantum [3]) | cytotoxicity at 25 µM (MRC5 [4]) [%] | Cytotoxicity (Leishmania infantum [5]) | Percent inhibition of parasite multiplication (Trypanosoma brucei [6]) [%] | Inhibition of parasite multiplication (Trypanosoma brucei [7]) [%] | cytotoxicity at 3.13 µM (MRC5 [8]) [%] | Parasite growth inhibition (Trypanosoma brucei [9]) [%] | Antileishmanial activity (% reduction of parasite load) (Leishmania infantum [10]) [%] | Cytotoxicity (Leishmania infantum [11]) | Cytotoxicity (Trypanosoma cruzi [12]) | Inhibition of parasite multiplication (Trypanosoma brucei [14]) [%] | Parasite load reduction (Trypanosoma cruzi [15]) [%] | cytotoxicity at 6.25 µM (MRC5 [16]) [%] | Reduction of T. cruzi parasite load (Trypanosoma cruzi [18]) [%] | Percent inhibition of Leishmania infantum (Leishmania infantum [19]) [%] | Percent antileishmanial activity (reduction of parasite load) (Leishmania infantum [20]) [%] | Antileishmanial activity (% reduction of parasite load) (Leishmania infantum [21]) [%] | other results
7 | 55 | COc1ccc2nc3cc(Cl)ccc3c(NCCCNCCCNc3c4ccc(Cl)cc4nc4ccc(OC)cc34)c2c1 | 100 | Toxic | Toxic | 100 | Toxic | 100 | 100 | 100 | 100 | 40 | Toxic | Toxic | 100 | 60 | 100 | – | – | – | – | Cytotoxicity (Trypanosoma cruzi [13]): Toxic
8 | 62 | COc1ccc2nc3cc(Cl)ccc3c(NCCCN(CCCNc3c4ccc(Cl)cc4nc4ccc(OC)cc34)C(=O)CCN3CCN(C)CC3)c2c1 | 74 | Toxic | Toxic | 80 | Toxic | 100 | 100 | 40 | 100 | – | Toxic | Toxic | – | 0 | 57 | – | – | – | – | Cytotoxicity (Leishmania infantum [17]): Toxic; Cytotoxicity (Trypanosoma cruzi [13]): Toxic
9 | 18 | COc1ccc2nc3cc(Cl)ccc3c(NCCCCNc3c4ccc(Cl)cc4nc4ccc(OC)cc34)c2c1 | 100 | Toxic | Toxic | 100 | Toxic | 100 | 100 | 100 | 100 | – | Toxic | Toxic | 100 | 90 | 100 | – | – | – | – | Cytotoxicity (Leishmania infantum [17]): Toxic; Cytotoxicity (Trypanosoma cruzi [13]): Toxic
10 | 26 | COc1ccc2nc3cc(Cl)ccc3c(NCCCN(CCCNc3c4ccc(Cl)cc4nc4ccc(OC)cc34)C(=O)CCN3CCOCC3)c2c1 | 100 | Toxic | Toxic | 100 | Toxic | 100 | 100 | 80 | 100 | – | Toxic | Toxic | 100 | 40 | 100 | 60 | – | – | – | Cytotoxicity (Leishmania infantum [17]): Toxic
